{"source": "ChEMBL document CHEMBL2390883", "about": "“Dissecting the pharmacophore of curcumin. Which structural element is critical for which action?” (J Nat Prod, 2013)", "key": {"SK-N-SH": {"system": "SK-N-SH", "experiment": "Cytotoxicity against human SK-N-SH cells after 6 hrs", "format": "cell-based"}, "HeLa": {"system": "HeLa", "experiment": "Cytotoxicity against human HeLa cells after 12 hrs", "format": "cell-based"}, "Jurkat [1]": {"system": "Jurkat", "experiment": "Cytotoxicity against human Jurkat cells after 6 hrs", "format": "cell-based"}, "[2]": {"system": "Human immunodeficiency virus 1", "experiment": "Antiviral activity against VSV-G protein pseudotyped human immunodeficiency virus 1 infected in human Jurkat cells assessed as inhibition of HIV-1 replication incubated 30 mins prior to infection measured after 12 hrs by luciferase reporter gene assay relative to curcumin", "format": "functional"}, "[3]": {"target": "T1, Nuclear factor erythroid 2-related factor 2 (Homo sapiens) (UniProt Q16236)", "T1 sequence (whole entry)": "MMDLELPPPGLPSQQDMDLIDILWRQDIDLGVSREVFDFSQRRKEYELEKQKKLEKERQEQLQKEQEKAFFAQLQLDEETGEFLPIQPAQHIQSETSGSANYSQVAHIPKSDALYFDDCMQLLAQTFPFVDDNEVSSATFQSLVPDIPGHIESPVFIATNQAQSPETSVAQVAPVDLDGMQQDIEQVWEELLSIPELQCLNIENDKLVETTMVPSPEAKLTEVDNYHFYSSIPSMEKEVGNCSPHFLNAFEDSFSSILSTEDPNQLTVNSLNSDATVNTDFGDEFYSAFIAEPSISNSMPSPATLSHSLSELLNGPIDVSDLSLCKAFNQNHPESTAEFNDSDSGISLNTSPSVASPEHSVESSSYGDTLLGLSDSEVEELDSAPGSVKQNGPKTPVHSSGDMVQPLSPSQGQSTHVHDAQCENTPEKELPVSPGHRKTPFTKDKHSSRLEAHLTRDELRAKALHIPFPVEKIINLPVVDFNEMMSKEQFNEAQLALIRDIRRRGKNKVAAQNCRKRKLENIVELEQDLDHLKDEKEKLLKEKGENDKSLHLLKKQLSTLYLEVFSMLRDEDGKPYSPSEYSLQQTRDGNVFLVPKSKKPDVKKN", "experiment": "Activation of Nrf2/ARE-mediated transcription in human SK-N-SH cells at high concentration after 6 hrs by luciferase reporter gene assay", "format": "cell-based", "how_it_was_run": "(§1)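 SK-N-SH cells were transiently transfected with pGL3-ARE-Luc. After 24 h they were exposed to increasing concentrations of compound for 6 h. Cells were washed in PBS and lysed in Tris-phosphate pH 7.8 buffer with MgCl₂, DTT, Triton X-100 and glycerol, then luciferase activity was read in the supernatant. Output is fold induction over untreated cells; three independent experiments, mean SD, Student's t test.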"}, "[4]": {"target": "T1, Nuclear factor erythroid 2-related factor 2 (Homo sapiens)", "experiment": "Activation of Nrf2/ARE-mediated transcription in human SK-N-SH cells at low concentration after 6 hrs by luciferase reporter gene assay", "format": "cell-based", "how_it_was_run": "as §1"}, "[5]": {"system": "Human immunodeficiency virus 1", "experiment": "Antiviral activity against VSV-G protein pseudotyped human immunodeficiency virus 1 infected in human Jurkat cells assessed as inhibition of HIV-1 replication incubated 30 mins prior to infection measured after 12 hrs by luciferase reporter gene assay", "format": "functional, organism-based", "how_it_was_run": "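Jurkat cells at 10⁶/mL were pretreated with compounds at increasing doses for 30 min. They were then infected with VSV-G-pseudotyped pNL4-3.Luc.R⁻E⁻ (200 ng p24). Firefly luciferase was read in lysates (Tris-phosphate pH 7.8, Triton X-100) 12 h after infection. Values are % activation versus untreated infected cells (100%), given as mean ± SD of independent experiments; IC₅₀ by curve fitting.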"}, "[6]": {"experiment": "Inhibition of Tat-induced HIV-1-Long terminal repeat transactivation in human Hela Tat-Luc cells after 12 hrs by luciferase reporter gene assay", "format": "cell-based", "conditions": "Human immunodeficiency virus 1, HeLa", "how_it_was_run": "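HeLa cells stably transfected with pLTR-Luc and pcDNA3-Tat were exposed to compound at the indicated doses, or to DRB (50 μM) as reference, for 12 h. Luciferase activity was then measured. Output is % activation relative to untreated cells; four independent experiments, mean SD, Student's t test; IC50 from curve fitting.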"}, "[7]": {"target": "Mitogen-activated protein kinase; ERK1/ERK2 (Homo sapiens) (UniProt P27361+P28482)", "sequence (P27361 whole entry, looked up)": "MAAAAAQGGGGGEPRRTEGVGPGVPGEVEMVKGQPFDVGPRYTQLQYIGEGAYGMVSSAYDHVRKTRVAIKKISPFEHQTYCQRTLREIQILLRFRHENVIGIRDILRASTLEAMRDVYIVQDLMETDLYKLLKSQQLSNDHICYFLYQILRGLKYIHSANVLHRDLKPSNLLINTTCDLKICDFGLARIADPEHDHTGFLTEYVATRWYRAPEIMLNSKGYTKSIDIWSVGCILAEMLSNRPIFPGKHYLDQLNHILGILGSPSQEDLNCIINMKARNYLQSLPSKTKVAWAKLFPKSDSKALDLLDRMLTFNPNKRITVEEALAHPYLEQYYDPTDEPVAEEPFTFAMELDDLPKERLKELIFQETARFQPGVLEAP", "sequence (P28482 whole entry, looked up)": "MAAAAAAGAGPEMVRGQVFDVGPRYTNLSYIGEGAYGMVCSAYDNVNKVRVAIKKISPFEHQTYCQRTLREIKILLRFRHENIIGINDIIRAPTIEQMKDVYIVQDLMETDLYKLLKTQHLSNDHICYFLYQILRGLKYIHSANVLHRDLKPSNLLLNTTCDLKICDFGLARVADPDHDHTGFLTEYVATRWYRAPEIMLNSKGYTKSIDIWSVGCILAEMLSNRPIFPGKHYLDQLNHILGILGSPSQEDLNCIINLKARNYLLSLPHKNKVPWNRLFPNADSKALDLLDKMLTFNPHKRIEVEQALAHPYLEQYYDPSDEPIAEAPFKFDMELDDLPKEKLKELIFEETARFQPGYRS", "experiment": "Inhibition of PMA-induced ERK 1/2 phosphorylation in human Jurkat cells after 30 mins by Western blotting analysis", "format": "cell-based", "how_it_was_run": "(§2)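 Jurkat cells (10⁶/mL) were preincubated 30 min with compound, then given PMA (50 ng/mL) for 15 min. Protein was extracted in NP-40 lysis buffer with protease and phosphatase inhibitors. 30 μg per lane was run on 10% SDS-PAGE and transferred to nitrocellulose. Blots were probed for phospho- and total ERK1/2, JNK, p65 and IκBα (incl. phospho-Ser32/36), with tubulin as loading control.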"}, "[8]": {"target": "Transcription factor p65 (Homo sapiens) (UniProt Q04206)", "sequence (Q04206 whole entry)": "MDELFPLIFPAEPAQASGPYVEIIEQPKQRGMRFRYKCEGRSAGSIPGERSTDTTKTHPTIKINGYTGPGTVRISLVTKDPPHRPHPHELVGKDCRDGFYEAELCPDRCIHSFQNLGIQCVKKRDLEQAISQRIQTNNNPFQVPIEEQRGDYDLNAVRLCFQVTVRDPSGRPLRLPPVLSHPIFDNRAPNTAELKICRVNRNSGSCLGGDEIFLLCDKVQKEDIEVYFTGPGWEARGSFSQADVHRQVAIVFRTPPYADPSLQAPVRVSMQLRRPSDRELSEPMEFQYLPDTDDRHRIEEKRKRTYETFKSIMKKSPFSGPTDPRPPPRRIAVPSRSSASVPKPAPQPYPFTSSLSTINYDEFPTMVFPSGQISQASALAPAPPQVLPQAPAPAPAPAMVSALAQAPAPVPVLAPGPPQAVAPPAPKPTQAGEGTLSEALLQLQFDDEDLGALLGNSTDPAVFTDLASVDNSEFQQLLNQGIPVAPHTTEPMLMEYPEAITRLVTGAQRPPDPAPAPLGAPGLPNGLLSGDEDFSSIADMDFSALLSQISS", "experiment": "Inhibition of PMA-induced NF-kappaB p65 phosphorylation in human Jurkat cells after 30 mins by Western blotting analysis", "format": "cell-based", "how_it_was_run": "as §2"}, "[9]": {"target": "Mitogen-activated protein kinase 8 (Homo sapiens) (UniProt P45983)", "sequence (P45983 whole entry)": "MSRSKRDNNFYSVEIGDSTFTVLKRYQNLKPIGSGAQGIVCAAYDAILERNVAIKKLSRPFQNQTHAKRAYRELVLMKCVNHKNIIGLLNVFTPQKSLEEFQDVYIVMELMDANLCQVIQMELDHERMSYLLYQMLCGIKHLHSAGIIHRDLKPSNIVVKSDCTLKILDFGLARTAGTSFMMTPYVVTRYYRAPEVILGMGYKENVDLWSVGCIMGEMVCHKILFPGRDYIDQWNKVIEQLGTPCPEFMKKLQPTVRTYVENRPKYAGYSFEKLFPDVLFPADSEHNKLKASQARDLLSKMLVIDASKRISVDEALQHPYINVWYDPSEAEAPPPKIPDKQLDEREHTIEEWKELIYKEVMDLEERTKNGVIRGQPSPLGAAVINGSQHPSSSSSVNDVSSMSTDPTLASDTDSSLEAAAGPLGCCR", "experiment": "Inhibition of PMA-induced JNK1 phosphorylation in human Jurkat cells after 30 mins by Western blotting analysis", "format": "cell-based", "how_it_was_run": "as §2"}, "Jurkat [10]": {"system": "Jurkat", "experiment": "Inhibition of PMA-induced NF-kappaB activation in human Jurkat cells assessed as inhibition of IkappaBalpha degradation after 30 mins by Western blotting analysis", "format": "cell-based", "how_it_was_run": "as §2"}, "Jurkat [11]": {"system": "Jurkat", "experiment": "Inhibition of PMA-induced NF-kappaB activation in human Jurkat cells assessed as inhibition of IkappaBalpha phosphorylation after 30 mins by Western blotting analysis", "format": "cell-based", "how_it_was_run": "as §2"}, "[12]": {"experiment": "(§3) Inhibition of NF-kappaB in human 5.1 cells assessed as inhibition of TNFalpha-induced HIV-1-LTR activation after 6 hrs by luciferase reporter gene assay", "format": "cell-based", "how_it_was_run": "(§4)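 Jurkat-derived 5.1 clone, stably carrying HIV-LTR-driven luciferase and maintained under G418. Cells were preincubated with compound at the indicated doses, then stimulated with TNFα for 6 h (methods give 20 ng/mL, legend 2 ng/mL). Luciferase was read from lysate. Output is % inhibition versus TNFα alone; IC50 from curve fitting.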"}, "[13]": {"target": "Mitogen-activated protein kinase 9 (Homo sapiens) (UniProt P45984)", "sequence (P45984 whole entry, looked up)": "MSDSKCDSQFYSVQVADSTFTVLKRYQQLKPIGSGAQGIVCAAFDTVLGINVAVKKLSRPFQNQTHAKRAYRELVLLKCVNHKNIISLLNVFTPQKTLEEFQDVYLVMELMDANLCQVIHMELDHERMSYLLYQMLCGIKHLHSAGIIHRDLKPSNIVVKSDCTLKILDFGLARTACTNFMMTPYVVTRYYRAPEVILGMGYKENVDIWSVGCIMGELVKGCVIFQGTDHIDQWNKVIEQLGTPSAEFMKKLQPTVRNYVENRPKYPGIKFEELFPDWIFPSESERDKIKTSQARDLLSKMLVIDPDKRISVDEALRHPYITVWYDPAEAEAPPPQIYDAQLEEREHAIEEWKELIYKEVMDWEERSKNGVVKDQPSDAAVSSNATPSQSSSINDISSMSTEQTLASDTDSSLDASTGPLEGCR", "experiment": "Inhibition of PMA-induced JNK2 phosphorylation in human Jurkat cells after 30 mins by Western blotting analysis"}, "[14]": {"target": "T1, Nuclear factor erythroid 2-related factor 2 (Homo sapiens)", "experiment": "Activation of Nrf2/ARE-mediated transcription in human SK-N-SH cells after 6 hrs by luciferase reporter gene assay", "format": "cell-based", "how_it_was_run": "as §1"}, "Homo sapiens": {"species_on_record": "Homo sapiens", "experiment": "as §3", "format": "cell-based", "how_it_was_run": "as §4"}}, "note": "pIC50: −log10 of the molar value. Activity calls are given as the source filed them. No cut-off for these calls is given here."}
{"smiles": "COc1cc(/C=C/C(=O)/C=C/c2ccc(O)c(OC)c2)ccc1O", "values": [{"measurement": "Activity", "setting": "SK-N-SH", "value": "Non-toxic"}, {"measurement": "Activity", "setting": "HeLa", "value": "Non-toxic"}, {"measurement": "Activity", "setting": "Jurkat [1]", "value": "Non-toxic"}, {"measurement": "Ratio", "setting": "[2]", "value": 4}, {"measurement": "Activity", "setting": "[3]", "value": "inactive"}, {"measurement": "Activity", "setting": "[4]", "value": "Active"}, {"measurement": "Activity", "setting": "[5]", "value": "Active"}, {"measurement": "pIC50", "setting": "[6]", "value": 5.33}, {"measurement": "inhibition", "setting": "[7]", "value": "inactive"}, {"measurement": "inhibition", "setting": "[8]", "value": "Dose-dependent effect"}, {"measurement": "inhibition", "setting": "[9]", "value": "Dose-dependent effect"}, {"measurement": "inhibition", "setting": "Jurkat [10]", "value": "Dose-dependent effect"}, {"measurement": "inhibition", "setting": "Jurkat [11]", "value": "Dose-dependent effect"}, {"measurement": "pIC50", "setting": "[12]", "value": 5.31}, {"measurement": "inhibition", "setting": "[13]", "value": "Dose-dependent effect"}]}
{"smiles": "COc1cc(/C=C/C(=O)CC(=O)/C=C/c2ccc(O)c(OC)c2)ccc1O", "note": "[CURCUMIN]", "values": [{"measurement": "Activity", "setting": "[14]", "value": "Active"}, {"measurement": "Activity", "setting": "[5]", "value": "Active"}, {"measurement": "pIC50", "setting": "[12]", "value": 4.79}]}
{"smiles": "COc1cc(CCC(=O)CC(=O)CCc2cc(CCC(C)C)c(O)c(OC)c2)cc(CCC(C)C)c1O", "values": [{"measurement": "inhibition", "setting": "Homo sapiens", "value": "Active"}]}
{"smiles": "COc1cc(CCC(=O)CC(=O)CCc2ccc(O)c(OC)c2)ccc1O", "values": [{"measurement": "Activity", "setting": "[14]", "value": "inactive"}, {"measurement": "inhibition", "setting": "Homo sapiens", "value": "Active"}]}
{"smiles": "COc1cc(/C=C/C(=O)/C=C/c2cc(CC=C(C)C)c(O)c(OC)c2)cc(CC=C(C)C)c1O", "values": [{"measurement": "Activity", "setting": "[14]", "value": "inactive"}, {"measurement": "inhibition", "setting": "Homo sapiens", "value": "Active"}]}
{"smiles": "COc1cc(/C=C/C(=O)CC(=O)/C=C/c2cc(CC=C(C)C)c(O)c(OC)c2)cc(CC=C(C)C)c1O", "values": [{"measurement": "Activity", "setting": "[14]", "value": "inactive"}, {"measurement": "inhibition", "setting": "Homo sapiens", "value": "inactive"}]}
